# From PMC3951244 (Bioorganic & medicinal chemistry letters, 2014)
# Assays:
# CYP = CYP inhibition profile; format: in vitro ADME
# GlyT1 = biological target: T1, GlyT1 (Homo sapiens, UniProt P48067); test: Enzyme kinetics of [14C]-glycine transport; format: biochemical; settings: [14C]-glycine transport kinetics; 120 nM 12b in Fig. 3
# T1 sequence (P48067 1-706): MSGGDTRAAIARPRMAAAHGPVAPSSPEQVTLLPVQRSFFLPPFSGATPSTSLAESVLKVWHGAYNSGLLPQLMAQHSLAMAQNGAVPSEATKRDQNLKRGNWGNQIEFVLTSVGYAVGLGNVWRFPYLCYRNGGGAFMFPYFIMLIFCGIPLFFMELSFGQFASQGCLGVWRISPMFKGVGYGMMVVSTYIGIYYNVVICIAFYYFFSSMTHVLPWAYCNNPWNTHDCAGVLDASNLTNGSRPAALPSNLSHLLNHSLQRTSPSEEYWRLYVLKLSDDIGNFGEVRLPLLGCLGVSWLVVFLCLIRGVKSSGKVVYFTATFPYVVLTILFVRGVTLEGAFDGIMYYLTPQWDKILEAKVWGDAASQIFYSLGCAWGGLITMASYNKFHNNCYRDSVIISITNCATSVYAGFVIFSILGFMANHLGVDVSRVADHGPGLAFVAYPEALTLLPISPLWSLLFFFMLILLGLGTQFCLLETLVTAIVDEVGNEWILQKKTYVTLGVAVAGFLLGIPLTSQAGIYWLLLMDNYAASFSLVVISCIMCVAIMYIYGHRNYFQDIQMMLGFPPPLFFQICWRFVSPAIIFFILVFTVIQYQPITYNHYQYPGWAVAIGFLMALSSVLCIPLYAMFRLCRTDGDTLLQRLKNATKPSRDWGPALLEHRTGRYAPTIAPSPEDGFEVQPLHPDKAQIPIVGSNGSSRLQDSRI
# Procedure, shortened: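 Saturation curves of [14C]-glycine transport were run with either vehicle or 120 nM test compound. Inhibition mode relative to glycine was assessed from an Eadie-Hoffstee plot of the transport data.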
IC50 (CYP) [µM],Mechanism of GlyT1 inhibition with respect to glycine (GlyT1),SMILES
> 10,,Cn1cnc(S(=O)(=O)N2CC3CCC(NC(=O)c4ccc(Cl)cc4Cl)C3C2)c1 (stereo not drawn) [Compound 12a]
,competitively inhibits,Cn1cnc(S(=O)(=O)N2CC3CCC(NC(=O)c4ccccc4C(F)(F)F)C3C2)c1 (stereo not drawn) [Compound 12b]
> 10,,Cn1cnc(S(=O)(=O)N2CC(C(NC(=O)c3ccc(Cl)cc3Cl)c3ccccn3)C2)c1 (stereo not drawn) [Compound 27c]
